Measured values taken from ChEMBL document CHEMBL3232842, “Synthesis and pharmacological evaluation of novel limonin derivatives as anti-inflammatory and analgesic agents with high water solubility” (Bioorg Med Chem Lett, 2014).
Active and inactive are the calls of the source. The calls are words filed in the database; no cut-off is given here.

Tested on: not listed separately
Test: Dissociation constant, pKa of the compound
Type: physicochemical
Details: not given

Structure (SMILES)	pKa
CC1(C)O[C@H]2CC(=O)OC[C@]23[C@H]2CC[C@@]4(C)[C@H](c5ccoc5)OC(=O)[C@H]5O[C@]54[C@]2(C)/C(=N\OCCN2CCOCC2)C[C@@H]13.Cl	6.11
CC1(C)O[C@H]2CC(=O)OC[C@]23[C@H]2CC[C@]4(C)C(=CC(=O)O[C@H]4c4ccoc4)[C@]2(C)/C(=N\OCCN2CCCCC2)C[C@@H]13.Cl	8.52
CCN(CC)CCO/N=C1/C[C@H]2C(C)(C)O[C@H]3CC(=O)OC[C@]32[C@H]2CC[C@@]3(C)[C@H](c4ccoc4)OC(=O)[C@H]4O[C@]43[C@]12C.Cl	9.17
CN(C)CCCO/N=C1/C[C@H]2C(C)(C)O[C@H]3CC(=O)OC[C@]32[C@H]2CC[C@@]3(C)[C@H](c4ccoc4)OC(=O)[C@H]4O[C@]43[C@]12C.Cl	9.28
CCN(CC)CCO/N=C1/C[C@H]2C(C)(C)O[C@H]3CC(=O)OC[C@]32[C@H]2CC[C@]3(C)C(=CC(=O)O[C@H]3c3ccoc3)[C@]12C.Cl	9.49
CC1(C)O[C@H]2CC(=O)OC[C@]23[C@H]2CC[C@]4(C)C(=CC(=O)O[C@H]4c4ccoc4)[C@]2(C)/C(=N\OCCN2CCOCC2)C[C@@H]13.Cl	6.84
CN(C)CCO/N=C1/C[C@H]2C(C)(C)O[C@H]3CC(=O)OC[C@]32[C@H]2CC[C@@]3(C)[C@H](c4ccoc4)OC(=O)[C@H]4O[C@]43[C@]12C.Cl	8.78

Tested on: not listed separately
Test: Partition coefficient, log D of the compound at pH 7.4
Type: physicochemical
Details: octanol/water

Structure (SMILES)	logD
CC1(C)O[C@H]2CC(=O)OC[C@]23[C@H]2CC[C@@]4(C)[C@H](c5ccoc5)OC(=O)[C@H]5O[C@]54[C@]2(C)/C(=N\OCCN2CCOCC2)C[C@@H]13.Cl	2.45
CC1(C)O[C@H]2CC(=O)OC[C@]23[C@H]2CC[C@]4(C)C(=CC(=O)O[C@H]4c4ccoc4)[C@]2(C)/C(=N\OCCN2CCCCC2)C[C@@H]13.Cl	0.81
CCN(CC)CCO/N=C1/C[C@H]2C(C)(C)O[C@H]3CC(=O)OC[C@]32[C@H]2CC[C@@]3(C)[C@H](c4ccoc4)OC(=O)[C@H]4O[C@]43[C@]12C.Cl	0.26
CN(C)CCCO/N=C1/C[C@H]2C(C)(C)O[C@H]3CC(=O)OC[C@]32[C@H]2CC[C@@]3(C)[C@H](c4ccoc4)OC(=O)[C@H]4O[C@]43[C@]12C.Cl	0.37
CCN(CC)CCO/N=C1/C[C@H]2C(C)(C)O[C@H]3CC(=O)OC[C@]32[C@H]2CC[C@]3(C)C(=CC(=O)O[C@H]3c3ccoc3)[C@]12C.Cl	0.57
CC1(C)O[C@H]2CC(=O)OC[C@]23[C@H]2CC[C@]4(C)C(=CC(=O)O[C@H]4c4ccoc4)[C@]2(C)/C(=N\OCCN2CCOCC2)C[C@@H]13.Cl	2.52
CN(C)CCO/N=C1/C[C@H]2C(C)(C)O[C@H]3CC(=O)OC[C@]32[C@H]2CC[C@@]3(C)[C@H](c4ccoc4)OC(=O)[C@H]4O[C@]43[C@]12C.Cl	0.59

Tested on: not listed separately
Test: Intrinsic aqueous solubility of the compound
Type: physicochemical
Details: read-out: Intrinsic_solubility
Summary of the method: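 Determined on a Gemini Profiler by potentiometric titration (Avdeef–Bucher method), which also gave pKa; logD at pH 7.4.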

Structure (SMILES)	solubility
CC1(C)O[C@H]2CC(=O)OC[C@]23[C@H]2CC[C@@]4(C)[C@H](c5ccoc5)OC(=O)[C@H]5O[C@]54[C@]2(C)/C(=N\OCCN2CCOCC2)C[C@@H]13.Cl	4500 µg/mL
CC1(C)O[C@H]2CC(=O)OC[C@]23[C@H]2CC[C@]4(C)C(=CC(=O)O[C@H]4c4ccoc4)[C@]2(C)/C(=N\OCCN2CCCCC2)C[C@@H]13.Cl	19800 µg/mL
CCN(CC)CCO/N=C1/C[C@H]2C(C)(C)O[C@H]3CC(=O)OC[C@]32[C@H]2CC[C@@]3(C)[C@H](c4ccoc4)OC(=O)[C@H]4O[C@]43[C@]12C.Cl	14500 µg/mL
CN(C)CCCO/N=C1/C[C@H]2C(C)(C)O[C@H]3CC(=O)OC[C@]32[C@H]2CC[C@@]3(C)[C@H](c4ccoc4)OC(=O)[C@H]4O[C@]43[C@]12C.Cl	9600 µg/mL
CCN(CC)CCO/N=C1/C[C@H]2C(C)(C)O[C@H]3CC(=O)OC[C@]32[C@H]2CC[C@]3(C)C(=CC(=O)O[C@H]3c3ccoc3)[C@]12C.Cl	1900 µg/mL
CC1(C)O[C@H]2CC(=O)OC[C@]23[C@H]2CC[C@]4(C)C(=CC(=O)O[C@H]4c4ccoc4)[C@]2(C)/C(=N\OCCN2CCOCC2)C[C@@H]13.Cl	2100 µg/mL
CN(C)CCO/N=C1/C[C@H]2C(C)(C)O[C@H]3CC(=O)OC[C@]32[C@H]2CC[C@@]3(C)[C@H](c4ccoc4)OC(=O)[C@H]4O[C@]43[C@]12C.Cl	17800 µg/mL

Tested on: Mus musculus
Test: Analgesic activity in mouse assessed as inhibition of acetic acid-induced writhing at 70 mg/kg, ig administered 1 hr before acetic acid challenge measured after 15 mins
Type: functional
Details: po, route intragastric
Summary of the method: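 Mice dosed by gavage with compound suspended in 0.5% CMC-Na; the model group got vehicle only. 1 h later, 0.7% acetic acid in saline was injected i.p. at 0.1 ml/10 g body weight. Writhes were counted 15 min after the stimulus. Results are mean ± SEM, n = 8.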

Structure (SMILES)	inhibition in vivo at 70 mg/kg
CC1(C)O[C@H]2CC(=O)OC[C@]23[C@H]2CC[C@@]4(C)[C@H](c5ccoc5)OC(=O)[C@H]5O[C@]54[C@]2(C)/C(=N\OCCN2CCOCC2)C[C@@H]13.Cl	58%
CC1(C)O[C@H]2CC(=O)OC[C@]23[C@H]2CC[C@]4(C)C(=CC(=O)O[C@H]4c4ccoc4)[C@]2(C)/C(=N\OCCN2CCCCC2)C[C@@H]13.Cl	44.3%
CCN(CC)CCO/N=C1/C[C@H]2C(C)(C)O[C@H]3CC(=O)OC[C@]32[C@H]2CC[C@@]3(C)[C@H](c4ccoc4)OC(=O)[C@H]4O[C@]43[C@]12C.Cl	80%
CN(C)CCCO/N=C1/C[C@H]2C(C)(C)O[C@H]3CC(=O)OC[C@]32[C@H]2CC[C@@]3(C)[C@H](c4ccoc4)OC(=O)[C@H]4O[C@]43[C@]12C.Cl	64.1%
CCN(CC)CCO/N=C1/C[C@H]2C(C)(C)O[C@H]3CC(=O)OC[C@]32[C@H]2CC[C@]3(C)C(=CC(=O)O[C@H]3c3ccoc3)[C@]12C.Cl	33.2%
CC1(C)O[C@H]2CC(=O)OC[C@]23[C@H]2CC[C@]4(C)C(=CC(=O)O[C@H]4c4ccoc4)[C@]2(C)/C(=N\OCCN2CCOCC2)C[C@@H]13.Cl	50%
CN(C)CCO/N=C1/C[C@H]2C(C)(C)O[C@H]3CC(=O)OC[C@]32[C@H]2CC[C@@]3(C)[C@H](c4ccoc4)OC(=O)[C@H]4O[C@]43[C@]12C.Cl	68.6%

Tested on: Mus musculus
Test: Analgesic activity in mouse assessed as increase in tail-curl latency time at 100 mg/kg, ig measured after 30 to 90 mins by tail-immersion test
Type: functional, organism-based
Set-up: dose 100 mg/kg
Details: not given
Summary of the method: (§1)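 Mice dosed by gavage with 100 mg/kg suspended in 0.5% CMC-Na. Tail-curl latency in the tail-immersion test was recorded before dosing and at 30, 60, 90 and 120 min afterward. Results are given as mean ± SEM (n = 8), with one-way ANOVA against control.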

Structure (SMILES)	Activity
CC1(C)O[C@H]2CC(=O)OC[C@]23[C@H]2CC[C@@]4(C)[C@H](c5ccoc5)OC(=O)[C@H]5O[C@]54[C@]2(C)/C(=N\OCCN2CCOCC2)C[C@@H]13.Cl	Active
CCN(CC)CCO/N=C1/C[C@H]2C(C)(C)O[C@H]3CC(=O)OC[C@]32[C@H]2CC[C@@]3(C)[C@H](c4ccoc4)OC(=O)[C@H]4O[C@]43[C@]12C.Cl	Active
CN(C)CCCO/N=C1/C[C@H]2C(C)(C)O[C@H]3CC(=O)OC[C@]32[C@H]2CC[C@@]3(C)[C@H](c4ccoc4)OC(=O)[C@H]4O[C@]43[C@]12C.Cl	Active
CN(C)CCO/N=C1/C[C@H]2C(C)(C)O[C@H]3CC(=O)OC[C@]32[C@H]2CC[C@@]3(C)[C@H](c4ccoc4)OC(=O)[C@H]4O[C@]43[C@]12C.Cl	Active

Tested on: Mus musculus
Test: Analgesic activity in mouse assessed as increase in tail-curl latency time at 100 mg/kg, ig measured after 60 mins by tail-immersion test
Type: functional, organism-based
Set-up: dose 100 mg/kg
Details: not given
Summary of the method: as §1

Structure (SMILES)	Activity
CC1(C)O[C@H]2CC(=O)OC[C@]23[C@H]2CC[C@]4(C)C(=CC(=O)O[C@H]4c4ccoc4)[C@]2(C)/C(=N\OCCN2CCCCC2)C[C@@H]13.Cl	Active
CCN(CC)CCO/N=C1/C[C@H]2C(C)(C)O[C@H]3CC(=O)OC[C@]32[C@H]2CC[C@]3(C)C(=CC(=O)O[C@H]3c3ccoc3)[C@]12C.Cl	Active
CC1(C)O[C@H]2CC(=O)OC[C@]23[C@H]2CC[C@]4(C)C(=CC(=O)O[C@H]4c4ccoc4)[C@]2(C)/C(=N\OCCN2CCOCC2)C[C@@H]13.Cl	Active

Tested on: Mus musculus
Test: Analgesic activity in mouse assessed as increase in tail-curl latency time at 100 mg/kg, ig measured after 90 mins by tail-immersion test
Type: functional, organism-based
Set-up: dose 100 mg/kg
Details: not given
Summary of the method: as §1

Structure (SMILES)	Activity
CCN(CC)CCO/N=C1/C[C@H]2C(C)(C)O[C@H]3CC(=O)OC[C@]32[C@H]2CC[C@@]3(C)[C@H](c4ccoc4)OC(=O)[C@H]4O[C@]43[C@]12C.Cl	Active

Tested on: Mus musculus
Test: Antiinflammatory activity in mouse assessed as xylene-induced ear swollen extent at 100 mg/kg, ig administered 90 mins prior to xylene challenge measured after 30 mins (reference value: 132.8 +/-16.3%)
Type: functional
Details: route intragastric
Summary of the method: (§2)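 Mice were given compound by gavage as a suspension in 0.5% CMC-Na; the vehicle group got 0.5% CMC-Na. 90 min later, 25 µl xylene was applied to both surfaces of the right ear, with the left ear as control. Mice were killed 30 min later. 8 mm punches were taken from both ears and weighed, and swelling was expressed relative to the left ear weight. Results are mean ± SEM, n = 8.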

Structure (SMILES)	Ear swelling extent
CC1(C)O[C@H]2CC(=O)OC[C@]23[C@H]2CC[C@@]4(C)[C@H](c5ccoc5)OC(=O)[C@H]5O[C@]54[C@]2(C)/C(=N\OCCN2CCOCC2)C[C@@H]13.Cl	62.4%
CC1(C)O[C@H]2CC(=O)OC[C@]23[C@H]2CC[C@]4(C)C(=CC(=O)O[C@H]4c4ccoc4)[C@]2(C)/C(=N\OCCN2CCCCC2)C[C@@H]13.Cl	99.1%
CCN(CC)CCO/N=C1/C[C@H]2C(C)(C)O[C@H]3CC(=O)OC[C@]32[C@H]2CC[C@@]3(C)[C@H](c4ccoc4)OC(=O)[C@H]4O[C@]43[C@]12C.Cl	32.6%
CN(C)CCCO/N=C1/C[C@H]2C(C)(C)O[C@H]3CC(=O)OC[C@]32[C@H]2CC[C@@]3(C)[C@H](c4ccoc4)OC(=O)[C@H]4O[C@]43[C@]12C.Cl	71.6%
CCN(CC)CCO/N=C1/C[C@H]2C(C)(C)O[C@H]3CC(=O)OC[C@]32[C@H]2CC[C@]3(C)C(=CC(=O)O[C@H]3c3ccoc3)[C@]12C.Cl	108.2%
CC1(C)O[C@H]2CC(=O)OC[C@]23[C@H]2CC[C@]4(C)C(=CC(=O)O[C@H]4c4ccoc4)[C@]2(C)/C(=N\OCCN2CCOCC2)C[C@@H]13.Cl	96.1%
CN(C)CCO/N=C1/C[C@H]2C(C)(C)O[C@H]3CC(=O)OC[C@]32[C@H]2CC[C@@]3(C)[C@H](c4ccoc4)OC(=O)[C@H]4O[C@]43[C@]12C.Cl	72.4%

Tested on: Mus musculus
Test: Antiinflammatory activity in mouse assessed as inhibition of xylene-induced ear swelling at 100 mg/kg, ig administered 90 mins prior to xylene challenge measured after 30 mins
Type: functional
Details: po, route intragastric
Summary of the method: as §2

Structure (SMILES)	inhibition in vivo at 100 mg/kg
CC1(C)O[C@H]2CC(=O)OC[C@]23[C@H]2CC[C@@]4(C)[C@H](c5ccoc5)OC(=O)[C@H]5O[C@]54[C@]2(C)/C(=N\OCCN2CCOCC2)C[C@@H]13.Cl	53%
CC1(C)O[C@H]2CC(=O)OC[C@]23[C@H]2CC[C@]4(C)C(=CC(=O)O[C@H]4c4ccoc4)[C@]2(C)/C(=N\OCCN2CCCCC2)C[C@@H]13.Cl	25.4%
CCN(CC)CCO/N=C1/C[C@H]2C(C)(C)O[C@H]3CC(=O)OC[C@]32[C@H]2CC[C@@]3(C)[C@H](c4ccoc4)OC(=O)[C@H]4O[C@]43[C@]12C.Cl	75.5%
CN(C)CCCO/N=C1/C[C@H]2C(C)(C)O[C@H]3CC(=O)OC[C@]32[C@H]2CC[C@@]3(C)[C@H](c4ccoc4)OC(=O)[C@H]4O[C@]43[C@]12C.Cl	46.1%
CCN(CC)CCO/N=C1/C[C@H]2C(C)(C)O[C@H]3CC(=O)OC[C@]32[C@H]2CC[C@]3(C)C(=CC(=O)O[C@H]3c3ccoc3)[C@]12C.Cl	18.4%
CC1(C)O[C@H]2CC(=O)OC[C@]23[C@H]2CC[C@]4(C)C(=CC(=O)O[C@H]4c4ccoc4)[C@]2(C)/C(=N\OCCN2CCOCC2)C[C@@H]13.Cl	27.6%
CN(C)CCO/N=C1/C[C@H]2C(C)(C)O[C@H]3CC(=O)OC[C@]32[C@H]2CC[C@@]3(C)[C@H](c4ccoc4)OC(=O)[C@H]4O[C@]43[C@]12C.Cl	45.5%
